“Also recorded” adds a separate entry of the source.
Legend:
P. falciparum W2 clone = experiment: In vitro antimalarial activity via the SYBR Green I assay; assay type: cell-based, Plasmodium falciparum
Summary of the method: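 Sorbitol-synchronized parasites in human O+ erythrocytes (0.5% parasitaemia, 2% haematocrit) received twofold dilutions of test compound, 1.56–200 µM final, in triplicate; artemisinin 170 nM was the control. Incubation was 72 h at 37 °C under 5% CO2/5% O2/90% N2. Cells were lysed in Tris/EDTA/saponin/Triton buffer with SYBR Green I, 30 min at 24 °C in the dark; ex 485/em 590 nm, uninfected-RBC blank subtracted. SI = HepG2 CC50 (MTT, 72 h) ÷ IC50.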

[1] = Cytotoxic activity via the MTT method; assay type: cell-based, human; conditions: human, HepG2 cells
[2] = in silico predictions ref 77; cited from earlier work
[3] = tested on: human hepatocellular carcinoma cell line (HepG2); experiment: Cytotoxic activity via the MTT method; assay type: cell-based; conditions: highest concentration tested 500 µM
[4] = tested on: P. falciparum NF54 gametocytes (stages IV, V); experiment: Exflagellation-blocking bioassay; assay type: cell-based, Plasmodium falciparum; conditions: 1 µM; ≥ 75% high, 25 to 75% average, below 25% inactive
Summary of the method: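 Stage IV–V gametocytes were first checked for exflagellation (≥30 exflagellating microgametocytes per 1000 RBC). They were then exposed for 48 h to test compound at 1 µM in triplicate, with DMSO ≤0.5% and DHA 1 µM as controls. Exflagellation was induced in ookinete medium containing xanthurenic acid, 20 min at 24 °C, and counted by microscopy at 1000×. Inhibition ≥75% was classed active.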

Compound	SI (selectivity index) (P. falciparum W2 clone; CC50 HepG2 divided by IC50 W2)	IC50 (P. falciparum W2 clone; Plasmodium falciparum, W2, 72 h, read-out: IC50 W2)	CC50 at 72 h [1]	viability at 72 h, 500 µM [1]	Plasma protein binding [2]	Cytotoxicity to HepG2 cells (in words) [3]	Potential to block malaria transmission (classification) [4]
C[C@@H]1CC[C@H]2[C@@H](C)C(=O)O[C@@H]3O[C@@]4(C)CC[C@@H]1[C@]32OO4 [Artemisinin]	≥ 23,809	21 ± 4 nM	≥ 500 µM	100%	high plasm protein binding		
CC(=O)OCc1cn(-c2n[nH]c(C)n2)nn1 [Compound 13d, (1-(5-methyl-1H-1,2,4-triazol-3-yl)-1H-1,2,3-triazol-4-yl)methyl acetate]			≥ 500 µM	80%		non-cytotoxic; also recorded: no cytotoxicity	
CC(=O)OCc1cn(-c2n[nH]c(C(F)(F)F)n2)nn1 [Compound 14d, (1-(5-(trifluoromethyl)-1H-1,2,4-triazol-3-yl)-1H-1,2,3-triazol-4-yl)methyl acetate]			≥ 500 µM	93.4%		non-cytotoxic; also recorded: no cytotoxicity	high potential to block malaria transmission; also recorded: strong potential to block malaria transmission
CCN(CC)CCCC(C)Nc1ccnc2cc(Cl)ccc12 (stereo not drawn) [chloroquine]					high plasm protein binding		
OC(c1cc(C(F)(F)F)nc2c(C(F)(F)F)cccc12)C1CCCCN1 (stereo not drawn) [mefloquine]					high plasm protein binding		
COc1cc(NC(C)CCCN)c2ncccc2c1 (stereo not drawn) [primaquine]					high plasm protein binding		
